Results as given in ChEMBL document CHEMBL1156827, “Benzimidazole derivatives as new serotonin 5-HT6 receptor antagonists. Molecular mechanisms of receptor inactivation” (J Med Chem, 2010).
The source made the active and inactive calls. No cut-off for these calls is given here.

Columns and labels:
[1] = molecular target: T1, 5-hydroxytryptamine receptor 6 (Homo sapiens, UniProt P50406); experiment: Displacement of [3H]LSD from human 5HT6 receptor expressed in HEK293 cells by liquid scintillation counting; assay type: cell-based
T1 sequence (P50406 whole entry): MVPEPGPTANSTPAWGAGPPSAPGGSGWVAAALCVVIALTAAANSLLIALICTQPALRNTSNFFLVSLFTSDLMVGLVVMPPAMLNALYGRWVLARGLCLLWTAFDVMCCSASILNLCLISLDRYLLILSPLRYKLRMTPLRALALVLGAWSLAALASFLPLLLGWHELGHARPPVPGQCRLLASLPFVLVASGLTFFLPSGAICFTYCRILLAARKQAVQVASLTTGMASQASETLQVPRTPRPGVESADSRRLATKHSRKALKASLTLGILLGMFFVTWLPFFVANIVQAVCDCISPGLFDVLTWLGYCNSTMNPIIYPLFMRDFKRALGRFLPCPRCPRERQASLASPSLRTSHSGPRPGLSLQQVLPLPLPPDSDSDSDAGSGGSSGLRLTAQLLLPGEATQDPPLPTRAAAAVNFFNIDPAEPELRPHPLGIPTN
Procedure, shortened: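 Buffer: 50 mM Tris-HCl, 10 mM MgCl2, 0.5 mM EDTA, pH 7.4. Nonspecific binding was defined with 500 μM serotonin. Samples were filtered onto 0.5% PEI-soaked filters, washed with ice-cold Tris, and counted by scintillation. Screening was at 10^-6 M; six-point curves were run if displacement exceeded 50%. Ki by Cheng-Prusoff, 2-4 experiments.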

[2] = molecular target: 5-hydroxytryptamine receptor 7 (Homo sapiens, UniProt P34969); experiment: Displacement of [3H]LSD from human 5HT7 receptor expressed in HEK293 cells by liquid scintillation counting; assay type: cell-based
5-hydroxytryptamine receptor 7, sequence (P34969 whole entry): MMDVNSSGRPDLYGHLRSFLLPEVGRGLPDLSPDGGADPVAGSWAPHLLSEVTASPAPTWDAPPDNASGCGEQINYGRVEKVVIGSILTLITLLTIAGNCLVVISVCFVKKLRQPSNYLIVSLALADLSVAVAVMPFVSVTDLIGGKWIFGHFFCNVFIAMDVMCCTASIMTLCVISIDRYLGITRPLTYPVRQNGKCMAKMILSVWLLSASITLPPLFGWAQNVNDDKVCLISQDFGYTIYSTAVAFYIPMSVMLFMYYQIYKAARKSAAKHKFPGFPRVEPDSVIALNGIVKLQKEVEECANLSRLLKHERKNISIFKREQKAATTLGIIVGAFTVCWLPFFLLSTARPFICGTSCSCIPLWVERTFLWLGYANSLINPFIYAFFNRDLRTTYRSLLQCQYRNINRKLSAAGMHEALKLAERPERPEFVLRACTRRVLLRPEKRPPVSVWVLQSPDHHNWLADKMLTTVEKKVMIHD
Procedure, shortened: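 Purchased HEK-293 membranes expressing h5-HT7R were incubated with 3 nM [³H]LSD for 120 min at 27 °C. Buffer: 50 mM Tris-HCl, 10 mM MgSO4, 0.5 mM EDTA, pH 7.4. Nonspecific binding was defined with 25 μM clozapine. Samples were filtered onto 0.3% PEI-soaked filters, washed with ice-cold Tris, and counted by scintillation. Ki was derived from IC50 by Cheng-Prusoff.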

[3] = molecular target: T1, 5-hydroxytryptamine receptor 6; experiment: Antagonist activity at human 5HT6 receptor expressed in COS7 cells assessed as inhibition of serotonin-induced cAMP accumulation by HTRF assay; assay type: functional, cell-based, COS-7
Procedure, shortened: (§1)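 COS-7 cells were transfected with wild-type or mutant receptor cDNA and seeded at 100000 cells/well. At 24 h post-transfection, cells were stimulated for 10 min at 37 °C with eight concentrations of test ligand plus 100 μM 5-HT. cAMP was read by HTRF. Three independent experiments in triplicate, mean ± SEM.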

[4] = molecular target: T1, 5-hydroxytryptamine receptor 6; experiment: Agonist activity at human 5HT6 receptor expressed in COS7 cells assessed as stimulation of cAMP accumulation by HTRF assay; assay type: functional, cell-based; settings: COS-7
Procedure, shortened: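 COS-7 cells transfected with human 5-HT6R cDNA, seeded 100000 cells/well, stimulated 24 h post-transfection for 10 min at 37 °C with each tested compound without 5-HT (agonist mode). cAMP quantified by HTRF; activity expressed as percentage of maximal effect obtained with serotonin alone. Three independent experiments in triplicate.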

[5] = molecular target: 5-hydroxytryptamine receptor 6 (Mus musculus, UniProt Q9R1C8); experiment: Antagonist activity at mouse wild type 5HT6 receptor expressed in COS7 cells assessed as inhibition of serotonin-induced cAMP accumulation by HTRF assay; assay type: functional, cell-based, COS-7; procedure, shortened: as §1
5-hydroxytryptamine receptor 6 (Mus musculus, UniProt Q9R1C8), sequence (Q9R1C8 whole entry): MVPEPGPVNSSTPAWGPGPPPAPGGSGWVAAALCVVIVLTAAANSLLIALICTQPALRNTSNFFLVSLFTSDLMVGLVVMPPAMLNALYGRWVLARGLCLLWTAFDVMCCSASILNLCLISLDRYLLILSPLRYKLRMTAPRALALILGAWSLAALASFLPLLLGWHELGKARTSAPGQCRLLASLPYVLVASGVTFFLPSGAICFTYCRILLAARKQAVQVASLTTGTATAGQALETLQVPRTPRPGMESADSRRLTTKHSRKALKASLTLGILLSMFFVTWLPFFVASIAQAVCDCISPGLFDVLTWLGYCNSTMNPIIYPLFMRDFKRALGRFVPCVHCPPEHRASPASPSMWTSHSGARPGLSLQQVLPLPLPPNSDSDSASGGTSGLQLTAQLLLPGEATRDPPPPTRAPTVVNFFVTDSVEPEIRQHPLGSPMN

[6] = molecular target: 5-hydroxytryptamine receptor 6 (Mus musculus, UniProt Q9R1C8, C110A); experiment: Antagonist activity at mouse 5HT6 receptor C3.36A mutant expressed in COS7 cells assessed as inhibition of serotonin-induced cAMP accumulation by HTRF assay; assay type: functional, cell-based, COS-7; procedure, shortened: as §1
5-hydroxytryptamine receptor 6 (Mus musculus, UniProt Q9R1C8, C110A), sequence (Q9R1C8 whole entry C110A): as the sequence (Q9R1C8 whole entry) above, with C110A counted along it

[7] = molecular target: 5-hydroxytryptamine receptor 6 (Mus musculus, UniProt Q9R1C8, W283A); experiment: Antagonist activity at mouse 5HT6 receptor W6.48A mutant expressed in COS7 cells assessed as inhibition of serotonin-induced cAMP accumulation by HTRF assay; assay type: functional, cell-based, COS-7
5-hydroxytryptamine receptor 6 (Mus musculus, UniProt Q9R1C8, W283A), sequence (Q9R1C8 whole entry W283A): as the sequence (Q9R1C8 whole entry) above, with W283A counted along it
Procedure, shortened: as §1, with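 “HTRF. […]” for “HTRF.”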

[8] = molecular target: 5-hydroxytryptamine receptor 6 (Mus musculus, UniProt Q9R1C8, F287A); experiment: Antagonist activity at mouse 5HT6 receptor F6.52A mutant expressed in COS7 cells assessed as inhibition of serotonin-induced cAMP accumulation by HTRF assay; assay type: functional, cell-based, COS-7
5-hydroxytryptamine receptor 6 (Mus musculus, UniProt Q9R1C8, F287A), sequence (Q9R1C8 whole entry F287A): as the sequence (Q9R1C8 whole entry) above, with F287A counted along it
Procedure, shortened: as §1, with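 “HTRF. […]” for “HTRF.”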

[9] = Antagonist activity at mouse 5HT6 receptor N6.55A mutant expressed in COS7 cells assessed as inhibition of serotonin-induced cAMP accumulation by HTRF assay; assay type: functional, cell-based; settings: cos-7
Procedure, shortened: as §1, with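 “HTRF. […]” for “HTRF.”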

Structure (SMILES) | Ki [1] [µM] | Ki [2] [µM] | further results
CN1CCN(c2ccc3[nH]c(C(=O)c4ccccc4)nc3c2)CC1 | > 1 | > 0.5 | 
c1ccc(Cc2nc3c(N4CCNCC4)cccc3[nH]2)cc1 | 0.058 | > 0.5 | Ki [3]: 0.031 µM; Activity [4]: inactive
CN1CCN(c2ccc3[nH]c(Cc4ccccc4)nc3c2)CC1 | > 1 | > 0.5 | 
O=C(c1ccc2ccccc2c1)c1nc2cc(N3CCNCC3)ccc2[nH]1 | > 1 | > 0.5 | 
CN1CCN(c2ccc3[nH]c(C(=O)c4ccc5ccccc5c4)nc3c2)CC1 | > 1 | > 0.5 | 
c1ccc2cc(Cc3nc4ccc(N5CCNCC5)cc4[nH]3)ccc2c1 | > 1 | > 0.5 | 
COc1ccc(NS(=O)(=O)c2ccc(I)cc2)cc1N1CCN(C)CC1 |  |  | Ki [5]: 0.00075 µM; Ki [6]: 0.054 µM; Ki [7]: 0.00032 µM; Ki [8]: 0.114 µM; Ki [9]: 0.027 µM
O=C(c1ccccc1)c1nc2c(N3CCNCC3)cccc2[nH]1 | > 1 | > 0.5 | 
CN1CCN(c2cccc3[nH]c(C(=O)c4cccc5ccccc45)nc23)CC1 |  | > 0.5 | 
CN1CCN(c2cccc3[nH]cnc23)CC1 | > 1 |  | 
CN1CCN(c2cccc3[nH]c(C(=O)c4ccccc4)nc23)CC1 | > 1 | > 0.5 | 
CN1CCN(c2ccc3[nH]c(Cc4ccc5ccccc5c4)nc3c2)CC1 | > 1 | > 0.5 | 
CN1CCN(c2ccc3[nH]c(C(=O)c4cccc5ccccc45)nc3c2)CC1 | > 1 | > 0.5 | 
c1ccc2c(Cc3nc4ccc(N5CCNCC5)cc4[nH]3)cccc2c1 | > 1 | > 0.5 | 
CN1CCN(c2ccc3[nH]c(Cc4cccc5ccccc45)nc3c2)CC1 | > 1 | > 0.5 | 
O=C(c1nc2c(N3CCNCC3)cccc2[nH]1)c1cccc2ccccc12 | 0.013 | > 0.5 | Ki [3]: 0.015 µM; Activity [4]: inactive
CN1CCN(c2cccc3[nH]c(Cc4ccccc4)nc23)CC1 | 0.0668 | > 0.5 | Ki [3]: 0.016 µM; Activity [4]: inactive
c1ccc(Cc2nc3cc(N4CCNCC4)ccc3[nH]2)cc1 | > 1 | > 0.5 | 
CN1CCN(c2cccc3[nH]c(C(=O)c4ccc5ccccc5c4)nc23)CC1 | > 1 | > 0.5 | 
CN1CCN(c2cccc3[nH]c(Cc4cccc5ccccc45)nc23)CC1 | 0.0362 | > 0.5 | Ki [3]: 0.027 µM; Activity [4]: inactive
c1ccc2c(Cc3nc4c(N5CCNCC5)cccc4[nH]3)cccc2c1 | 0.016 | > 0.5 | Ki [3]: 0.016 µM; Activity [4]: inactive
